# Biofilm kill mix = mixture kills Candida albicans biofilm cells; C. albicans biofilm persisters + clotrimazole, fluorescence viability; primary screen in compound mixtures of four per well; inhibition, % at 7.6 µM; 0.02% of 120,000 active;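 active = inhibition above 30.3% in the primary screen of four-compound pools, then above 30% when the compound was retested; inconclusive = passed the primary limit but could not be retested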;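 note: compounds exposed to preformed 24 h biofilms for 48 h; 0% = untreated biofilm control and 100% = clotrimazole plus chlorhexidine kill blank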
#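 Test system: C. albicans biofilms. Buffer or medium: RPMI/MOPS medium, pH 7.0. Timing: 48 h compound exposure at 37 °C. Technique: Alamar Blue fluorescence. Evaluation: percent inhibition of biofilm viability.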
# RGS4-Gao reg = modulates binding of RGS4 to human Galphao; 0.33% of 220,000 active; Multiplexed bead flow cytometry; actives lie on both sides; binding response (% of control), % at 10 µM; in the data active = binding response below about 49% or above about 150%; inactive = in between;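 note: fluorescent Galphao activated with aluminum fluoride binding bead-coupled RGS4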
# Target sequence (P09471 whole entry, looked up): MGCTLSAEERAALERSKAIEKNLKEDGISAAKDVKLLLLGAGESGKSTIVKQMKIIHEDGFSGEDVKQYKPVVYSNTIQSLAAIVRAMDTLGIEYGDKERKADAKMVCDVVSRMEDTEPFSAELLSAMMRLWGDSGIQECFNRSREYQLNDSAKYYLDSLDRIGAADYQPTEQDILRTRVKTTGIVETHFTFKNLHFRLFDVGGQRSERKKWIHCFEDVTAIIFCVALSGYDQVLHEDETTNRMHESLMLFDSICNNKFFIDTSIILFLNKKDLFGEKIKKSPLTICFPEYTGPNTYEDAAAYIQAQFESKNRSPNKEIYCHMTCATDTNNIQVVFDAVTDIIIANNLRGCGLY
# RGS16-Gao HTS = modulates binding between human RGS16 and Galphao; bead-based flow cytometry RGS16-Galphao binding, fluorescence; actives lie on both sides; 0.38% of 220,000 active; binding response (% of control), % at 10 µM;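 note: Galphao activated by GDP with aluminum fluoride before binding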
# Target sequence (O15492 whole entry, looked up): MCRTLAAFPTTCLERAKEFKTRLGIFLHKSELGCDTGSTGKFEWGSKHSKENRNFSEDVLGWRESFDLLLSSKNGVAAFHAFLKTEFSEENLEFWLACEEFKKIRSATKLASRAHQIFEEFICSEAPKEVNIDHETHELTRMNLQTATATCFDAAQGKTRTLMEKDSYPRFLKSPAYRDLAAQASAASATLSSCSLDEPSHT
# Target sequence (P09471 whole entry, looked up): as the sequence (P09471 whole entry, looked up) above
# RGS7-Gao reg = regulators of human RGS7-Galphao interaction | binding response (% of control), % at 10 µM | 0.35% of 220,000 active | Multiplexed bead flow cytometry, RGS7-Galphao binding; actives lie on both sides; in the data active = binding response below about 49% or above about 150%; inconclusive = no clear call, values can overlap the other calls; inactive = in between;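 note: fluorescent Galphao held in activated GDP-AlF4 state binding bead-coupled RGS7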
# RGS8-Gao reg = modulates binding of RGS8 to human Galphao | 0.34% of 220,000 active | multiplexed bead flow cytometry; actives lie on both sides | response (percent of control binding), % at 10 µM; in the data active = response below about 60% or above about 140%; inactive = in between;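 note: Galphao activated as the GDP aluminium fluoride complex binding bead-coupled RGS8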
# RGS-Gao = RGS4-Galphao interaction regulator (human); RGS4–Galpha-o binding response, % at 10 µM; AID 1504; multiplexed bead flow cytometry, RGS–Galpha-o binding; 99% of 1,600 active; shares compounds with RGS16-Gao HTS;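 note: fluorescently labeled Galpha-o bound to GDP with aluminium fluoride binding biotinylated RGS beads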
# Avidin counter = biotin-avidin bead binding disruption counter-screen; shares compounds with RGS16-Gao HTS; streptavidin beads, fluorescein-biotin binding, flow cytometry; inhibition, % at 10 µM; 1,700 tested, under 10 active; AID 1783;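 active = inhibition above 50%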;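 note: median green fluorescence of gated singlet beads compared with DMSO control wells; 0% = DMSO wells and 100% = complete loss of bead fluorescence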
# RGS8-Gao single = RGS8-Galphao interaction regulation, single point confirmation. shares compounds with RGS16-Gao HTS. bead-based flow cytometry RGS8-Galphao binding, fluorescence; actives lie on both sides. binding response (% of control), % at 10 µM. 3% of 1,700 active; in the data active = binding response below about 72% or above about 130%; inactive = in between;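 note: Galphao activated as GDP AlF4 complex before binding bead RGS8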
# RGS7-Gao single = RGS7-Galphao interaction regulation, single point confirmation; response (percent of control binding), % at 10 µM; bead-based flow cytometry RGS7-Galphao binding; actives lie on both sides; AID 1837; shares compounds with RGS16-Gao HTS; 7.8% of 1,700 active; in the data active = response below about 75% or above about 130%; inactive = in between;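 note: fluorescent Galphao activated with GDP and aluminum fluoride binding bead-coupled RGS7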
# RGS16-Gao conf = confirmation of regulators of human RGS16-Galphao interaction. shares compounds with RGS16-Gao HTS. bead-based flow cytometry, RGS16-Galphao binding; actives lie on both sides. response (% of control binding), % at 10 µM. 4% of 1,700 active. AID 1838; in the data active = response below about 74% or above about 130%; inactive = in between;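 note: Galphao activated as the GDP aluminium fluoride complex binding bead-coupled RGS16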
# RGS4-Gao single = RGS4-Galphao interaction regulation, single point confirmation. binding response (% of control), % at 10 µM. 4% of 1,700 active. shares compounds with RGS16-Gao HTS. RGS4-Galphao binding, multiplexed bead flow cytometry; actives lie on both sides; in the data active = binding response below about 74% or above about 130%; inactive = in between
# RGS19-Gao single = RGS19-Galphao interaction regulation, single point confirmation; AID 1841; bead-based flow cytometry RGS19-Galphao binding; actives lie on both sides; 5% of 1,700 active; shares compounds with RGS16-Gao HTS; response (percent of control binding), % at 10 µM; in the data active = response below about 50% or above about 160%; inactive = in between;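 note: 100% = no compound control and 0% = blank background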
# * marks the source's active call; other numbers are inactive results; i = inactive; ? = inconclusive; . = no result shown; [ ] = another dose, or the depositor's remark. The list is not random: actives were taken first. Their share in the collection is about 0.74%. Unless noted, the rule behind the calls is not given here.
SMILES,Biofilm kill mix,RGS4-Gao reg,RGS16-Gao HTS,RGS7-Gao reg,RGS8-Gao reg,RGS-Gao,Avidin counter,RGS8-Gao single,RGS7-Gao single,RGS16-Gao conf,RGS4-Gao single,RGS19-Gao single
CN(C(=S)NC(=O)c1ccc(Br)o1)c1ccccc1,16,92,90,90,92,.,.,.,.,.,.,.
CNc1nc(-c2c[nH]c3ccccc23)cs1,.,192*[activator],202*[activator],151*[activator],111,.,-2,98,101,97,101,105
C=CCn1c(Cc2c[nH]c3ccccc23)nnc1SCC(=O)NCc1ccccc1,.,47*,38,42*,54*,.,-1,101,103,100,103,106
COc1ccc2c(c1)sc(=N)n2C,2,102,103,107,102,.,.,.,.,.,.,.
C=CCN=C1S/C(=C\c2ccc(N(C)C)cc2)C(=O)N1CC=C,12,87,84,?,92,.,.,.,.,.,.,.
O=C(C1CCC(C(=O)N2CCCCC2)CC1)N1CCCCC1 (stereo not drawn),.,99,103,101,102,.,.,.,.,.,.,.
Cc1cc(NS(=O)(=O)c2ccc(NC(NC(=O)C(C(F)(F)F)C(F)(F)F)(C(F)(F)F)C(F)(F)F)cc2)no1,10,101,40,155*[activator],80,101*,-2,95,98,99,98,97
CN(Cc1ccc(F)cc1)C(=O)c1ccc2c(c1)NC(=O)CS2,-2,116,104,171*[activator],99,116*,2,100,97,98,99,94
CCOC(=O)C(=CNc1ccc2c(c1)c1ccccc1n2CC)C(=O)OCC,20,99,104,?,102,.,.,.,.,.,.,.
O=C(C[n+]1cccc(CNC(=O)c2ccc(OC(F)F)cc2)c1)Nc1ccc(F)cc1,-17,116,21*,121,91,116*,0,105,106,105,107,118
CCC1(C(=O)OC)NC(c2cccc(F)c2)C2C(=O)N(C)C(=O)C21 (stereo not drawn),12,100,104,103,101,.,.,.,.,.,.,.
CCOc1ccc(C(CC(=O)O)NC(=O)c2cccs2)cc1OC (stereo not drawn),16,101,103,101,100,.,.,.,.,.,.,.
O=C(CSc1nncs1)NCc1ccc(F)cc1,8,101,101,?,102,.,.,.,.,.,.,.
O=C(Cn1cc2c(n1)CCCCC2)Nc1ccccc1Br,29,25*,14*,?,28*,.,2,98,99,96,98,90
Clc1cc2cccnc2c2ccccc12,12,-47*,i,-24*,3.0*,.,-1,98,102,100,102,96
CC(=O)Nc1ccccc1C(F)(F)F,13,22*,30,?,48*,.,1,106,113,105,108,96
O=C(Cn1nnc(-c2ccc(Cl)cc2)n1)NCc1ccco1,10,93,91,95,96,.,.,.,.,.,.,.
C=CCn1c(Cc2c[nH]c3ccccc23)n[nH]c1=S,.,100,103,100,102,.,.,.,.,.,.,.
Cc1ncsc1CCC(=O)N1CCCC(C(=O)c2ccc3c(c2)OCO3)C1 (stereo not drawn),16,100,98,?,101,.,.,.,.,.,.,.
CCOC(=O)C1=C(C)N=C2SC(CC)C(=O)N2C1c1cccc(F)c1 (stereo not drawn),.,.,.,.,.,.,-2,98,93,99,99,98
C=C(C)c1cccc(C(C)(C)NC(=O)N2CCN(CC)CC2)c1,.,100,109,98,104,.,.,.,.,.,.,.
Cn1c(=O)cc(SCC(=O)N2CCCC2)c2ccccc21,.,98,94,101,101,.,.,.,.,.,.,.
CCOC(=O)c1c(C)oc(NC(=O)CCl)c1C(=O)OCC,6,92,88,92,95,.,.,.,.,.,.,.
CC(C)CCn1c(CN2CCN(Cc3ccccc3)CC2)nc2c1c(=O)[nH]c(=O)n2C,.,135,357,126,145*[activator],135*,2,96,93,96,96,87
Cc1ccc(C2=C(CC(=O)O)C(=O)CC2)cc1,14,92,22*,91,76,92*,0,103,104,101,101,147
SMILES,Biofilm kill mix,RGS4-Gao reg,RGS16-Gao HTS,RGS7-Gao reg,RGS8-Gao reg,RGS-Gao,Avidin counter,RGS8-Gao single,RGS7-Gao single,RGS16-Gao conf,RGS4-Gao single,RGS19-Gao single
O=C(OCc1nnc(-c2ccccc2)o1)c1cccnc1Cl,19,104,100,100,101,.,.,.,.,.,.,.
N/C(CSc1ccc(Cl)cc1)=N\NC(=O)c1ccncc1,-13,102,102,?,102,.,.,.,.,.,.,.
Cc1nn(Cc2ccccc2Cl)c2sc(C(=O)Nc3ccccc3N3CCOCC3)cc12,7,97,105,95,100,.,.,.,.,.,.,.
COc1cccc(C2C(C(=O)c3cc4cccc(OC)c4o3)=C(O)C(=O)N2c2cc(C)on2)c1OC (stereo not drawn),.,-0.4*,1.2*,11*,34*,.,0,102,106,104,106,100
COC(=O)c1sc2nc(C)nc(SCC(=O)C(C)(C)C)c2c1C,11,105,101,105,101,.,.,.,.,.,.,.
CC1CN(C(NC(=O)c2ccccc2)C(Cl)(Cl)Cl)CC(C)O1 (stereo not drawn),19,150*[activator],104,142,120,.,-1,105,107,106,105,96
Cc1nc(C(=O)N/N=C/c2[nH]ncc2Br)cs1,15,104,102,?,102,.,.,.,.,.,.,.
COc1ccccc1NS(=O)(=O)c1cc(Cl)ccc1OC,.,125,218,129,144*[activator],125*,0,104,103,107,104,98
O=C(O)c1ccc(/C=N/N2CCN(Cc3ccc(Cl)cc3)CC2)cc1,23,117,262,125,148*[activator],117*,-2,98,83,93,91,83

# High-throughput results: PubChem BioAssay, several laboratories
